Fewer inactive variants are shown than the library holds.
B1: tRNA (parent)
chain: GUUCCGUUGGCGUAAUGGUAACGCGUCUCCCUCCUAAGGAGAAGACUGCGGGUUCGAGUCCCGUACGGAACG

Variants of: B1
Assay: yeast fitness relative to wild type (ratio to wild type); higher = fitter; tRNA-Arg(CCU), competitive growth, 37 C, YPD
Outline: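 Changes in genotype frequencies gave Darwinian fitness relative to wild type. Frequencies were read by 100-nucleotide paired-end sequencing of gene amplicons before and after pooled Saccharomyces cerevisiae strains, carrying tRNA-Arg(CCU) gene variants at the native locus, were competed in YPD at 37°C for 24 hours in six replicates. A genotype was kept only with ≥ 100 starting reads, and estimates < 0.5 were set to 0.5.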

GUGACGUUGGCGUAAUGGUAACGCGUCUCCCUCCUAAGGUGAAGACUGCGGGUUCGGGUCCUGUACGGAACG and GUGGCCUUGGCGUAAUGGUAACGCGUCUACCUCCUCAGGAGAAGACUGCGGCUUCGAGUCCCGUACGGAACG cannot be ordered by yeast fitness: ≤ 0.5 for the first, ≤ 0.5 for the second.

First: GUGGCGUUGGCGUAAUGGUAACGCGUCUCCCUCCUAAGGAGAAGACUGGGGGUUCGAGUCCCGUACGGAACG
Second: GUGCCGUUGGCGUAAUGGUGACGCGUCUCCCUCCUAAGGAGAAGGCUGCGGGUUCGAGUCCCGUACGGAACG
The yeast fitness of the first is higher: 0.826 for the first, 0.75 for the second.

First: GUGCCGUUGGUGUAAUGGUAACGCGUCUCCCUCCUAAGGAGAAGACUGCGGGUUCGAGUCCCGUACGGAGCG
Second: GUGCGGUUGACGUAAUGGUAACGCGUCUCAGUCCUAAGGAGAAGACGGAGGGUUCGAGUUCCGUACAGAACG
The yeast fitness of the first is higher: 0.576 for the first, ≤ 0.5 for the second.

First: GUGCAGUUGGCGUAAUGGUAACGCGUCUCCCUCCUAAGGAGAAGACUGCGGGUUCGAGUCCCGUACGGAACG
Second: GUGCUGUUGGCGUAAUGGUAACGCGUCUCCCCCCUAAGGACAAGACUGUGGGUUCGAGUCCCGUACAGAACG
The yeast fitness of the first is higher: 0.779 for the first, ≤ 0.5 for the second.

GUGCCGUUGGCGUAAUGGUAACGCGUCUCCCUCCUACGGGGAAGACCGCGGGUUCGAGUCCCGUACGGAACG and GUGCUGUUGGCGUAAUGGUAACGCGUCUCCCUCCUAAGAAGAAGACUGUGGGUUCGAGUCCCGUACGGAACG cannot be ordered by yeast fitness: ≤ 0.5 for the first, ≤ 0.5 for the second.

Compared with GUGCCGUUGGUGUAAUGGUAACGCGUCUCCCUCCUAAGGAGAAGUCUGCGGGUUCGAGUCCCGUACGGAACG, GUGACGUUGGCGUAAUGGUAACGCGUCUCCCUCCUAAGGUGAAGACUGCGGGUUCGAGUCCCGUACGGAACG is lower in yeast fitness: 0.559 for the first, 0.547 for the second.

First: GUGCCGUUGGCGUAAUGGUAACGCGUCUCCCUCCUAAGGAGAGGACAGAGGGUUCGAGUCCCGUACGGAACG
Second: GUGCUGUUGGCGUAAUGGUAACGCGUCUCCCAUCUAAGGAGAAGACUGCGGGUUCGAGUCCCGUACGGAACG
The yeast fitness of the first is lower: 0.535 for the first, 0.595 for the second.

Going from GUGCCGUUGGCGUAAUGGUAACGCGUCUCCCUCCUACGGAGUGGACUGCGGGUUCGACUCCUGUACGGAACG to GUGCCGUUGGCGUAAUGGUAACGCGUCUCCCUCCUAAGGAGAAGCCUGCGGGUUCGAGUCCCGUACGGAUCG, the yeast fitness rises from ≤ 0.5 to 0.857.

Compared with GUGCCGUUGGUGUAAUGGUAACGCGUCUCCCUCCUAAGGAGAUGACUGCGGGUUCGUGUCCCGUAAGGAACG, GUGCCGUUGGCGUAAUGGUAACGCGUCUCCCUCCUAAGGAGAGGUCUGCGGGUUCGAGUCCCGUACGGAACG is higher in yeast fitness: ≤ 0.5 for the first, 0.539 for the second.

Compared with GUGCCGUUGGAGCAAUGGUAACGCGUCUCCCUACUAAGGAGUAGACUGCGGGUUAGAGUCCCGUACGGAACG, GUGCCGUUGGUGUAAUGGUAACGCGUCUCCCUCCUAAGGUGAAGACUGCGGGUUCGAGUCCCGUACGGAACG is higher in yeast fitness: ≤ 0.5 for the first, 0.529 for the second.

First: GUGCCGUUGGCGUAAUGGUAACGCGUCUCCCUCCUAUGGAGAAGACUGCGGGUUCGAGUCCCGUACGGAACG
Second: GUGCUGUUGGCGUAAUGGUAACGCGUCUCCAUCCUAAGGAGAAGACUGCGGGUUCGAGUCCCGUUCGGAACG
The yeast fitness of the first is higher: 0.683 for the first, ≤ 0.5 for the second.

First: GUGUCGUUGGCGUAAUGGUAACGCGUCUCCCUCCAAAGGAGAAGACUGCGGGUUCGAAUCCCGUACUGAACG
Second: GUGCCGUUGGCGUAAUGGUAACGCGUCUCCCUCCUAAGGAGAAGACUGCGGGUUCGGGUCCCGUACGGAACG
The yeast fitness of the first is lower: ≤ 0.5 for the first, 0.908 for the second.

Compared with GUGCCGUUGGAGUAAUGGUAACGCGUCUCCCUCGUAAGGAGAAGCCUGCGGCUUCGAGUCCCGUACGGAACG, GUGCCGUUGGCGUAAUGGUAACGCGUCUCCCUCCUCAGGAGAAGCCUGCGGGUUCGAAUCCCGUACGCAUCG is lower in yeast fitness: 0.546 for the first, ≤ 0.5 for the second.

GUGACGUUGGCAUAAUGGUAACGCGUCUAGCUCCUAAGGAGAAGACUGCGGGUUCGAGUCCAGUACGGCACG and GUGACGUUGGCGUAAUGGUAACGCGUCUCCCUCCUAAGGUGAAGACUGCGGGUCCGAGUCCCGUACGGAACG cannot be ordered by yeast fitness: ≤ 0.5 for the first, ≤ 0.5 for the second.

Going from GUGCUGUUGGCGUAAUGGUAACGCGACUCCCUCCUAAGGAGAAGACUGCGGGUUCGAGUCCCGUACGAAACG to GUGACGUUGGGGUAAUGGUAACGCGUCUCCGUCCUAAGGAGAAGACUGCGGGUUCGAGUCCCGUACGGAACG, the yeast fitness rises from ≤ 0.5 to 0.533.

Going from GUGUCGUUGGCGUUUUGGUCACGCGUCUCCCUGCUAAGGUGAAGACUGCGGGUUCGAGUCGCGUACGGAACG to GUGCCGUUGGCGUAAUGGUAACGCGUCUCCCUCCUAAGGAGAAGACUGCGGGUUCGAGUCCCGUACGGUACG, the yeast fitness rises from 0.577 to 0.924.

Compared with GUGCCGUUGGCGUAAUGGUAACGCGUCUCCCUCCUAAGGAGAUGACUGCGGGUUCGAGUCCCGUACGGAACG, GUGCCGUUGGCGUAAUGGUAACGCGUCUCCCUCCUAAGGAGAAGCCUGCGGGUCCGAGUCCCGUACGGUACG is lower in yeast fitness: 1.08 for the first, 0.793 for the second.

First: GUGUCGUUGGCGUAGUGGUAACGGGUCUCCCUCCUAAGGAGAAGACUGCGGGUUUGAGUCCCGUACGGAACG
Second: GUGCCGUUGGCGUAAUGGUAACGCGUCUCCCUCCUAAGGAGAAGACUGCGGGUUCGAGUCCCGUGCGGAACG
The yeast fitness of the first is lower: ≤ 0.5 for the first, 1.1 for the second.

Going from GUGGCCUUGGCGUAAUGGUAACGCGUCUACCUCCUCAGGAGAAGACUGCGGGUUCGAGUCCUGUACGGAACG to GUGCCGUUGGCGUAAUGGUAACGCGUCUCCCUCCUAAGGAGAGGACUGCGGGUUAGAGUCCCGUACGGAACG, the yeast fitness rises from ≤ 0.5 to 0.536.

First: GUGGCCUUGGCGUAAUGGUAACGCGUCUACCUCCUCAGGAGAAGACUGCGGCUUCGAGUCCCGCACGGAACG
Second: GUGCCGUUGGCGUAAUGGUAACGCGUCUCCCUCCUAAGGAGAAGCCUGCGGGUUCGAGUCCCGUACGGAACG
The yeast fitness of the first is lower: ≤ 0.5 for the first, 0.973 for the second.

First: GUGCCGUUGGCGUAAUGGUAACGCGUCUCCCUCCUAAGGAGAAGGCUGCGGGUUCGAGUCCCGUACGGAACG
Second: GUGCUGUUGGCGUAAUGGUAACGCGUCUCCCUCCUAAGGAGAAGACUGCGGGUUCGAGUCCAGUACGGAACG
The yeast fitness of the first is higher: 1 for the first, ≤ 0.5 for the second.

Going from GUGCCGUUGGCGUAAUGGUAACGCGUCUCCCUCCUACGGAGAAGACUGCGGGUUCAAGUCCCGUACGGAACG to GUGCCGUUGGCGUAAUGGUAACGCGUCUCCCUCCUAAGGAGCAGACUGCGGGUUCGAGUCCCGUACCGAACG, the yeast fitness falls from 0.533 to ≤ 0.5.

Going from GUGCCGUUGGCGUAAUGGUAGCGCGUCUCCCUCCUAAGGAGAAGACUGCGGGUUCGAGUCCUGUACGGAACG to GUGCCGUUGGCGUAAUGGUAACGCGUCUCCCUCCUGAGGAGAGGACUGCGGGUUCGAGUCCCGUACGGAACG, the yeast fitness rises from 0.538 to 0.735.

GUGGCGUUGGCGUAAUGGUAAUGCGUCUUCCUCCUAAGGAGAAGACUGCGGGUUCGAGUCCCGUGCGGAACG and GUGCCGUUGGCGUAAUGGUAGCGCGUCUCCCUCCUAACGAGAAGACUGUGGGUUCGAGUCCCGUACGGCACG cannot be ordered by yeast fitness: ≤ 0.5 for the first, ≤ 0.5 for the second.

GUGCCGUUGGGGAAAUGGUAACGCGUCUCGCUCCUAAGGAGAAGACUGCGGGUUCGAGUCCCGUAUGGUACG and GUGCCGUUGGCGUAAUGGUAACGCGUCUCCCUCCUCAGGAGAAGCCUGCGGGUUCGAAUCCCGUACGCAACG cannot be ordered by yeast fitness: ≤ 0.5 for the first, ≤ 0.5 for the second.

GUGCGGUUGGCGUAAUGGCAACGCGUCUCCCUCCUAAGGAGAAGACUGCGGGUUCGAGUCCCGUACGGAACG and GUGGCCUUGGCGUAAUGGUAACGCGUCUACCUCCUCAGGAGAAGACUGCGGCUUCAAGUCCCGUACGGAACG cannot be ordered by yeast fitness: ≤ 0.5 for the first, ≤ 0.5 for the second.

Compared with GUGACGUUAGCGUAAUGGUAACGCGUCUCCCUCCUAAGGAGAAGACUGCGGGUUCGAGUCCCGAACGGAACG, GUGCCGUUGGCGUAAUGGUAACGCGUCUCCCUCCUAAGGAGAAGGCUGGGGGUUCGAGUCCCGUACGGAACG is higher in yeast fitness: ≤ 0.5 for the first, 0.633 for the second.

Compared with GUGCCGUUGGCGUAAUGGUAACGCGUCUCCCUCCUAAGGAGCAGACUGCGGGUUCGAGUCCCGUACGGAACG, GUGCCGUUGGCGUAAUGGUAACGCGUCUCCCUCCUAAGGAGUAGACUGCGGGUUCGAGUCCCGUACGGAACG is higher in yeast fitness: 0.754 for the first, 0.758 for the second.

GUGCUGUUGGCGUAAUGGUAACCCGUCUCCCUCGUAAGGAGAAGACUGCGGGUUGGAGUCCCGUACGGACCG and GUGCUGUUGGCGUAAUGGUAACGCGUCUCCCCCCUAAGGACAAGACUGCGGGUUCGAGUCCCGUACGGAACG cannot be ordered by yeast fitness: ≤ 0.5 for the first, ≤ 0.5 for the second.

GUGCCGUUGGCGUAAUGGUAACGCGUCUCCCUCCUAAGGAGAUGACUGCGGGCACGCGUCCCGUCCGGAACG and GUGCGGUUGGCGUAAUGGCAACGCGUCUCCCUCCUAAGGAGAAGACAGCGGGUUAGAGUCCCGUACGAAACG cannot be ordered by yeast fitness: ≤ 0.5 for the first, ≤ 0.5 for the second.

Compared with GUGCCGUUGGCGUAAUGGUACCGCGUCUCCCUCCUAAGGAGAAGAUUGCGGGUUCGAGUCCCGUACGGAACG, GUGCCGUUGGCGUAAUGGUAACGCGUCUCCCUCCUAAGGAGAAGCCUGCGGGUUCGAGUCCCGUACGGUACG is higher in yeast fitness: 0.505 for the first, 1.08 for the second.

Going from GUGCCGUUGGCGUAAUGGUAACGCGUCUCCCUCCUAAGGAGACGACUACGGGUUCGAGUCCCGUACGGACCG to GUGCUGUUGGCGUAAUGGUAACGCGACUCCCUCCUAAAGAGAAGACUGCGGGUUAGAGUCCCGUAUGGAACG, the yeast fitness falls from 0.617 to 0.568.

First: GUGCCGUUGGCGUAAUGGUAACGCGUCUCCCUCCUAAGGAGUAGACUGUGGGUUCGAGUCCCGUACGGAACG
Second: GUGCCGUUGGAGUAAUGGUAACGCGUCUCCCUCGUAAGGAGAAGCCUGCGGGUUCGAGUCCCGUACGGAACG
The yeast fitness of the first is higher: 0.613 for the first, ≤ 0.5 for the second.

First: GUGCCGUUGGCGUAAUGGUAACGCGUCUCCCUCCUUAGGAGAAGACUGCGGGUUCGAGUCCCGUACGGAACG
Second: GUGCCGUUGGCGUAAUGGUAACGCGUCUCCCUCCUGAGGAGAAGACUGCGGGUUCGAGUCCCGUACGGAACG
The yeast fitness of the first is lower: 0.598 for the first, 0.977 for the second.

GUGCCGUUGGCGUAAUGGUAGCGCGUCUCCGUUCUAAGGAGAUGACUGCGGGUUCAAGUCCCGUACGGUACG and GUGCCGUUGGGGUAAUGGUAACGCGUCUCCCUCCUAAGGAGAAAACUACGGGUUCGAGUCCCGUACGGAACG cannot be ordered by yeast fitness: ≤ 0.5 for the first, ≤ 0.5 for the second.

GUGCUGUUGGCGUAAUGGUAACGCGUCUCCCCCCUAAGGACAAGACUGUGGGUUCGAGGCCCGUACGGAACG and GUGCUAUUGGCGUAAUGGUAACGCGUCUCCCUCCUAAGGAGAAGACUGCGGGUUCGAGUCCCGUUCGGAACG cannot be ordered by yeast fitness: ≤ 0.5 for the first, ≤ 0.5 for the second.

First: GUGCCGUUGGCGUAAUGGUAACGCGUCUCCCUCCUAAGGAGAAGACUGCGGGUUCGAGUCCCGUACGGAUCG
Second: GUGCAGUUGGCGUAAUGGUGACGCGUCUCCCUCCUAAGGAGAAGACUGCGGGUUCGAGUCCCGUACGGAUCG
The yeast fitness of the first is higher: 0.831 for the first, ≤ 0.5 for the second.

In the case of GUGCCGUUGGAGUAAUGGUAACGCGUCUCCCUCCUAAGGAGAAGACUGCGGAUUCGAGUCCCGUAGGCAACG, the yeast fitness is reported as ≤ 0.5.
